Reference: ChEMBL document CHEMBL4334424, “The winding road of the uvaretin class of natural products: from total synthesis to bioactive agent discovery” (Medchemcomm, 2019)

Assays:
REH [1] = assay: Cytotoxicity against human REH cells assessed as combinational index at 5 uM incubated for 72 hrs in presence of 50 uM 6TP by alamar blue assay; assay type: functional
In short: (§1)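 Combination assay in 96-well plates with 100 μL final volume and 1% DMSO. Two test-compound concentrations were crossed with five 6TP concentrations, then cells were added (4000/well adherent, 7000/well suspension). Plates ran 72 h at 37 °C, 5% CO2, with Alamar Blue viability read-out and ≥3 independent experiments. Combination index was calculated by the Chou–Talalay method.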

REH [2] = assay: Cytotoxicity against human REH cells assessed as cell viability at 2.5 uM incubated for 72 hrs in presence of 10 uM 6TP by alamar blue assay (reference value: 10.8 %); assay type: functional; in short: as §1
MIA PaCa-2 [3] = assay: Cytotoxicity against human MIAPaCa2 cells assessed as combinational index at 5 uM incubated for 72 hrs in presence of 25 uM 6TP by alamar blue assay; assay type: functional; in short: as §1
HeLa = assay: Cytotoxicity against human HeLa cells assessed as reduction in cell viability incubated for 72 hrs by alamar blue assay; assay type: functional, cell-based
In short: (§2)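 Adherent cells were seeded at 1500 cells/well in 384-well plates and allowed 2–3 h to attach. Compounds in DMSO, diluted in media over 31.6 nM–200 μM, were tested in triplicate for 72 h continuous exposure at 37 °C, 5% CO2. Alamar Blue was added for the final 3 h and fluorescence read (ex 560/em 590 nm). IC50 was fitted from ≥3 independent experiments.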

REH [4] = assay: Cytotoxicity against human REH cells assessed as combinational index at 2.5 uM incubated for 72 hrs in presence of 50 uM 6TP by alamar blue assay; assay type: functional; in short: as §1
MIA PaCa-2 [5] = assay: Cytotoxicity against human MIAPaCa2 cells assessed as cell viability at 2.5 uM incubated for 72 hrs by alamar blue assay (reference value: 0 %); assay type: functional; details: MIA PaCa-2, 72 h, read-out: Activity; in short: as §1
MIA PaCa-2 [6] = assay: Cytotoxicity against human MIAPaCa2 cells assessed as cell viability at 2.5 uM incubated for 72 hrs in presence of 10 uM 6TP by alamar blue assay (reference value: 6.9 %); assay type: functional; in short: as §1
MIA PaCa-2 [7] = assay: Cytotoxicity against human MIAPaCa2 cells assessed as combinational index at 5 uM incubated for 72 hrs in presence of 100 uM 6TP by alamar blue assay; assay type: functional; in short: as §1
REH [8] = assay: Cytotoxicity against human REH cells assessed as combinational index at 5 uM incubated for 72 hrs in presence of 100 uM 6TP by alamar blue assay; assay type: functional; in short: as §1
MIA PaCa-2 [9] = assay: Cytotoxicity against human MIAPaCa2 cells assessed as cell viability at 5 uM incubated for 72 hrs in presence of 25 uM 6TP by alamar blue assay (reference value: 6.4 %); assay type: functional; in short: as §1
REH [10] = assay: Cytotoxicity against human REH cells assessed as cell viability at 5 uM incubated for 72 hrs in presence of 100 uM 6TP by alamar blue assay (reference value: 49.5 %); assay type: functional; in short: as §1
MIA PaCa-2 [11] = assay: Cytotoxicity against human MIAPaCa2 cells assessed as cell viability at 5 uM incubated for 72 hrs by alamar blue assay (reference value: 0 %); assay type: functional; details: MIA PaCa-2, 72 h, read-out: Activity; in short: as §1
MIA PaCa-2 [12] = assay: Cytotoxicity against human MIAPaCa2 cells assessed as cell viability at 5 uM incubated for 72 hrs in presence of 50 uM 6TP by alamar blue assay (reference value: 13.8 %); assay type: functional; in short: as §1
MIA PaCa-2 [13] = assay: Cytotoxicity against human MIAPaCa2 cells assessed as cell viability at 5 uM incubated for 72 hrs in presence of 100 uM 6TP by alamar blue assay (reference value: 30.7 %); assay type: functional; in short: as §1
MIA PaCa-2 [14] = assay: Cytotoxicity against human MIAPaCa2 cells assessed as combinational index at 5 uM incubated for 72 hrs in presence of 200 uM 6TP by alamar blue assay; assay type: functional; in short: as §1
REH [15] = assay: Cytotoxicity against human REH cells assessed as cell viability at 5 uM incubated for 72 hrs by alamar blue assay (reference value: 0 %); assay type: functional; details: read-out: Activity; in short: as §1
REH [16] = assay: Cytotoxicity against human REH cells assessed as cell viability at 2.5 uM incubated for 72 hrs in presence of 100 uM 6TP by alamar blue assay (reference value: 49.5 %); assay type: functional; in short: as §1
REH [17] = assay: Cytotoxicity against human REH cells assessed as combinational index at 5 uM incubated for 72 hrs in presence of 200 uM 6TP by alamar blue assay; assay type: functional; in short: as §1
MIA PaCa-2 [18] = assay: Cytotoxicity against human MIAPaCa2 cells assessed as combinational index at 2.5 uM incubated for 72 hrs in presence of 100 uM 6TP by alamar blue assay; assay type: functional; in short: as §1
MIA PaCa-2 [19] = assay: Cytotoxicity against human MIAPaCa2 cells assessed as combinational index at 2.5 uM incubated for 72 hrs in presence of 200 uM 6TP by alamar blue assay; assay type: functional; in short: as §1
MIA PaCa-2 [20] = assay: Cytotoxicity against human MIAPaCa2 cells assessed as combinational index at 2.5 uM incubated for 72 hrs in presence of 25 uM 6TP by alamar blue assay; assay type: functional; in short: as §1
REH [21] = assay: Cytotoxicity against human REH cells assessed as cell viability at 2.5 uM incubated for 72 hrs in presence of 50 uM 6TP by alamar blue assay (reference value: 21.9 %); assay type: functional; in short: as §1
REH [22] = assay: Cytotoxicity against human REH cells assessed as cell viability at 5 uM incubated for 72 hrs in presence of 10 uM 6TP by alamar blue assay (reference value: 10.8 %); assay type: functional; in short: as §1
MIA PaCa-2 [23] = assay: Cytotoxicity against human MIAPaCa2 cells assessed as combinational index at 5 uM incubated for 72 hrs in presence of 50 uM 6TP by alamar blue assay; assay type: functional; in short: as §1
MIA PaCa-2 [24] = assay: Cytotoxicity against human MIAPaCa2 cells assessed as cell viability at 2.5 uM incubated for 72 hrs in presence of 50 uM 6TP by alamar blue assay (reference value: 13.8 %); assay type: functional; in short: as §1
REH [25] = assay: Cytotoxicity against human REH cells assessed as reduction in cell viability incubated for 72 hrs by alamar blue assay; assay type: functional, cell-based
In short: (§3)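 Suspension cells (2200/well, 384-well) were added directly onto compound in media with no attachment period. Compounds spanned 31.6 nM–200 μM in triplicate, with 72 h exposure at 37 °C, 5% CO2. Alamar Blue was added for the last 3 h and fluorescence read (ex 560/em 590 nm). IC50 came from ≥3 independent experiments.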

REH [26] = assay: Cytotoxicity against human REH cells assessed as combinational index at 5 uM incubated for 72 hrs in presence of 25 uM 6TP by alamar blue assay; assay type: functional; in short: as §1
MIA PaCa-2 [27] = assay: Cytotoxicity against human MIAPaCa2 cells assessed as cell viability at 2.5 uM incubated for 72 hrs in presence of 100 uM 6TP by alamar blue assay (reference value: 30.7 %); assay type: functional; in short: as §1
REH [28] = assay: Cytotoxicity against human REH cells assessed as cell viability at 2.5 uM incubated for 72 hrs by alamar blue assay (reference value: 0 %); assay type: functional; details: read-out: Activity; in short: as §1
REH [29] = assay: Cytotoxicity against human REH cells assessed as cell viability at 2.5 uM incubated for 72 hrs in presence of 25 uM 6TP by alamar blue assay (reference value: 12.2 %); assay type: functional; in short: as §1
REH [30] = assay: Cytotoxicity against human REH cells assessed as cell viability at 5 uM incubated for 72 hrs in presence of 25 uM 6TP by alamar blue assay (reference value: 12.2 %); assay type: functional; in short: as §1
REH [31] = assay: Cytotoxicity against human REH cells assessed as cell viability at 5 uM incubated for 72 hrs in presence of 50 uM 6TP by alamar blue assay (reference value: 21.9 %); assay type: functional; in short: as §1
HCT-116 = assay: Cytotoxicity against human HCT116 cells assessed as reduction in cell viability incubated for 72 hrs by alamar blue assay; assay type: functional, cell-based; details: HCT-116, 72 h; in short: as §2
MIA PaCa-2 [32] = assay: Cytotoxicity against human MIAPaCa2 cells assessed as combinational index at 2.5 uM incubated for 72 hrs in presence of 50 uM 6TP by alamar blue assay; assay type: functional; in short: as §1
U-937 = assay: Cytotoxicity against human U937 cells assessed as reduction in cell viability incubated for 72 hrs by alamar blue assay; assay type: functional, cell-based; details: U-937, 72 h; in short: as §3
REH [33] = assay: Cytotoxicity against human REH cells assessed as combinational index at 2.5 uM incubated for 72 hrs in presence of 200 uM 6TP by alamar blue assay; assay type: functional; in short: as §1
A549 = assay: Cytotoxicity against human A549 cells assessed as reduction in cell viability incubated for 72 hrs by alamar blue assay; assay type: functional, cell-based; details: A549, 72 h; in short: as §2
REH [34] = assay: Cytotoxicity against human REH cells assessed as combinational index at 2.5 uM incubated for 72 hrs in presence of 25 uM 6TP by alamar blue assay; assay type: functional; in short: as §1
MIA PaCa-2 [35] = assay: Cytotoxicity against human MIAPaCa2 cells assessed as reduction in cell viability incubated for 72 hrs by alamar blue assay; assay type: functional, cell-based; details: MIA PaCa-2, 72 h; in short: as §2
MIA PaCa-2 [36] = assay: Cytotoxicity against human MIAPaCa2 cells assessed as cell viability at 2.5 uM incubated for 72 hrs in presence of 25 uM 6TP by alamar blue assay (reference value: 6.4 %); assay type: functional; in short: as §1
MIA PaCa-2 [37] = assay: Cytotoxicity against human MIAPaCa2 cells assessed as cell viability at 5 uM incubated for 72 hrs in presence of 10 uM 6TP by alamar blue assay (reference value: 6.9 %); assay type: functional; in short: as §1
REH [38] = assay: Cytotoxicity against human REH cells assessed as combinational index at 2.5 uM incubated for 72 hrs in presence of 100 uM 6TP by alamar blue assay; assay type: functional; in short: as §1

## COCOc1cc(OC)c(C(=O)/C=C/c2ccccc2)c(OCOC)c1
REH [1]
  CI: 0.84
REH [2]
  Activity: 11.1%
MIA PaCa-2 [3]
  CI: 0.55
HeLa
  IC50: 9.7 µM
REH [4]
  CI: 1.36
MIA PaCa-2 [5]
  viability at 2.5 µM: 10.2%
MIA PaCa-2 [6]
  Activity: 16.5%
MIA PaCa-2 [7]
  CI: 0.36
REH [8]
  CI: 1.06
MIA PaCa-2 [9]
  Activity: 30%
REH [10]
  Activity: 51%
MIA PaCa-2 [11]
  viability at 5 µM: 16.2%
MIA PaCa-2 [12]
  Activity: 40.8%
MIA PaCa-2 [13]
  Activity: 61.2%
MIA PaCa-2 [14]
  CI: 0.19
REH [15]
  viability at 5 µM: 9%
REH [16]
  Activity: 51%
REH [17]
  CI: 0.64
MIA PaCa-2 [18]
  CI: 0.72
MIA PaCa-2 [19]
  CI: 0.31
MIA PaCa-2 [20]
  CI: 0.67
REH [21]
  Activity: 22.1%
REH [22]
  Activity: 12.7%
MIA PaCa-2 [23]
  CI: 0.51
MIA PaCa-2 [24]
  Activity: 25.1%
REH [25]
  IC50: 9.2 µM
REH [26]
  CI: 0.67
MIA PaCa-2 [27]
  Activity: 49.1%
REH [28]
  viability at 2.5 µM: 8.1%
REH [29]
  Activity: 13.5%
REH [30]
  Activity: 19.1%
REH [31]
  Activity: 26.1%
HCT-116
  IC50: > 20 µM
MIA PaCa-2 [32]
  CI: 0.79
U-937
  IC50: 5.9 µM
REH [33]
  CI: 0.63
A549
  IC50: 4.2 µM
REH [34]
  CI: 0.81
MIA PaCa-2 [35]
  IC50: 2.2 µM
MIA PaCa-2 [36]
  Activity: 18.6%
MIA PaCa-2 [37]
  Activity: 25.4%
REH [38]
  CI: 1.36
